Calls of active or inactive are those of the source. The calls are words filed in the database; no cut-off is given here.
Legend:
[1] = target: T1, Glucose-dependent insulinotropic receptor (Rattus norvegicus, UniProt Q7TQN8); assay: Agonist activity at rat GPR119 by HTRF cAMP assay; format: functional
T1 sequence (Q7TQN8 whole entry): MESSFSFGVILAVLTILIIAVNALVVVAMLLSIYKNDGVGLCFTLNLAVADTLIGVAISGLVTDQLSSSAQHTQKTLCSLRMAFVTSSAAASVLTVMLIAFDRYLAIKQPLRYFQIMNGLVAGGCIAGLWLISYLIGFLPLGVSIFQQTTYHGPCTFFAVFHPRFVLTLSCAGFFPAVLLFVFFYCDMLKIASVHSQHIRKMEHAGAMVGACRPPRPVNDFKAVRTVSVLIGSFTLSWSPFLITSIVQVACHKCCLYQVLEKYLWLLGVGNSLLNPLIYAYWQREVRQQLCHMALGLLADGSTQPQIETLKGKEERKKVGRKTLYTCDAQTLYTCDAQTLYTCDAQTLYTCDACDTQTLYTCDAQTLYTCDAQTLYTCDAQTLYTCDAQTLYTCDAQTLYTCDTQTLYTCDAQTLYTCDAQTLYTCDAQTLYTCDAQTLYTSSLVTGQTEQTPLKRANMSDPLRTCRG

[2] = target: T2, Glucose-dependent insulinotropic receptor (Rattus norvegicus) (UniProt Q7TQN8); assay: Agonist activity at rat GPR119 by HTRF cAMP assay relative to AR231453; format: functional
T2 sequence (whole entry): T1 sequence (Q7TQN8 whole entry)

[3] = target: T3, Glucose-dependent insulinotropic receptor (Homo sapiens, UniProt Q8TDV5); assay: Agonist activity at human GPR119 by HTRF cAMP assay; format: functional
T3 sequence (Q8TDV5 whole entry): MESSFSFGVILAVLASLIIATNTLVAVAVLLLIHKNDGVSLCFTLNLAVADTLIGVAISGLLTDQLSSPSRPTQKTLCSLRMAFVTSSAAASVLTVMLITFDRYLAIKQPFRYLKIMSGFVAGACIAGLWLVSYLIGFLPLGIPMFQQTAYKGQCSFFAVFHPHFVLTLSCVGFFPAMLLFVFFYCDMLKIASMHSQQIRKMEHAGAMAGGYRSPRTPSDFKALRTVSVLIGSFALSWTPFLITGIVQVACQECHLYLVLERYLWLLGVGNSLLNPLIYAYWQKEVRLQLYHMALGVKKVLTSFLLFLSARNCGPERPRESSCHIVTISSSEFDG

[4] = target: T4, Glucose-dependent insulinotropic receptor (Homo sapiens) (UniProt Q8TDV5); assay: Agonist activity at human GPR119 by HTRF cAMP assay relative to AR231453; format: functional
T4 sequence (whole entry): T3 sequence (Q8TDV5 whole entry)

[5] = test system: Mus musculus; assay: Antidiabetic activity in normoglycemic 129SVE mouse assessed as suppression of plasma glucose AUC at 3 mg/kg, po administered 30 mins prior to glucose challenge measured over 120 mins by OGTT; format: functional, organism-based
[6] = test system: Rattus norvegicus; assay: Antidiabetic activity in Zucker diabetic fatty rat assessed as suppression of plasma glucose AUC at 3 mg/kg administered 60 mins prior to glucose challenge by OGTT relative to vehicle-treated control; format: functional
[7] = target: T3, Glucose-dependent insulinotropic receptor; assay: Agonist activity at human GPR119 by serum shift assay
Method in brief: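 HTRF cAMP read-out with cells plated overnight; growth medium swapped for fetal bovine serum-containing medium. Compounds serially diluted in DMSO, then in PBS with IBMX and 0.1% BSA to 2× concentration (1% DMSO) before addition. Potency compared with and without serum.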

[8] = test system: Mus musculus; assay: Antidiabetic activity in normoglycemic 129SVE mouse assessed as […] administered 30 mins prior to glucose challenge measured over 120 mins by OGTT; format: functional, organism-based
[9] = Half life in mouse liver microsomes; format: ADME
[10] = Half life in rat liver microsomes; format: ADME
[11] = Half life in human liver microsomes; format: ADME

| Structure (SMILES) | EC50 [1] [nM] | Emax [2] [%] | EC50 [3] [nM] | Emax [4] [%] | Activity [5] | Activity [6] [%] | EC50 [7] [nM] | Activity [8] | half-life [9] [h] | half-life [10] [h] | half-life [11] [h] |
| --- | --- | --- | --- | --- | --- | --- | --- | --- | --- | --- | --- |
| CS(=O)(=O)c1cnc(O[C@H]2CC[C@H](OC3CCN(C(=O)C4(C(F)(F)F)CC4)CC3)CC2)cn1 | 1380 | 140 | 107 | 107 | – | – | – | – | – | – | – |
| Cc1nc(S(C)(=O)=O)ccc1O[C@H]1CC[C@H](OC2CCN(C(=O)OC(C)C)CC2)CC1 | 89 | 114 | 11 | 108 | – | – | – | – | – | – | – |
| Cc1nc(S(C)(=O)=O)ccc1Oc1ncnc(OC2CCN(C(=O)OC3(C)CC3)CC2)c1F | – | 93 | – | 94 | – | – | – | – | – | – | – |
| N[C@@H](CC(=O)N1CCn2c(nnc2C(F)(F)F)C1)Cc1cc(F)c(F)cc1F [SITAGLIPTIN] | – | – | – | – | Active | 57 | – | – | – | – | – |
| C[C@H](OC(=O)N1CCC(O[C@H]2CC[C@H](Oc3cnc(S(C)(=O)=O)cn3)CC2)CC1)C(F)(F)F | 49.9 | 125 | 4.8 | 112 | – | – | 53 | inactive | > 1 | > 1 | > 1 |
| CS(=O)(=O)c1cnc(O[C@H]2CC[C@H](OC3CCN(CC4(C(F)(F)F)CC4)CC3)CC2)cn1 | 163 | 124 | 62.6 | 116 | – | – | – | – | 0.617 | > 1 | 0.35 |
| CC(C)(C)OC(=O)N1CCC(O[C@H]2CC[C@H](Oc3cnc(S(C)(=O)=O)cn3)CC2)CC1 | 64 | 110 | 5.9 | 110 | – | – | 94 | – | – | – | – |
| CS(=O)(=O)c1cnc(O[C@H]2CC[C@H](OC3CCN(CC4(F)CCCC4)CC3)CC2)cn1 | 922 | 119 | 101 | – | – | – | – | – | – | – | – |
| CC(C)(C)OC(=O)N1CCC(OC2CCCC(Oc3ccc(S(C)(=O)=O)cc3)C2)CC1 (mixture of isomers) | – | – | > 100000 | – | – | – | – | – | – | – | – |
| CS(=O)(=O)c1cnc(O[C@H]2CC[C@H](OC3CCN(CC4(C(F)(F)F)CCCC4)CC3)CC2)cn1 | 101 | 88 | 48.8 | 37 | – | – | – | – | – | – | – |
| CC(C)(C)OC(=O)N1CCC(O[C@H]2CC[C@H](Oc3cnc(C#N)cn3)CC2)CC1 | 28.4 | 100 | 8.3 | 110 | – | – | 144 | – | – | – | – |
| CS(=O)(=O)c1cnc(O[C@H]2CC[C@H](OC3CCN(C(=O)C4(C(F)(F)F)CCCC4)CC3)CC2)cn1 | 108 | 124 | 38.4 | 95 | – | – | – | – | – | – | – |
| CC(C)(C)OC(=O)N1CCC(O[C@H]2CC[C@H](Oc3ccc(S(C)(=O)=O)cn3)CC2)CC1 | 110 | 108 | 47 | 111 | – | – | – | – | – | – | – |
| CC(C)(C)OC(=O)N1CCC(O[C@H]2CC[C@H](Oc3ccc(C#N)cc3)CC2)CC1 | 45 | 106 | 8.6 | 116 | – | – | 334 | – | – | – | – |
| C[C@H](CF)OC(=O)N1CCC(O[C@H]2CC[C@H](Oc3cnc(S(C)(=O)=O)cn3)CC2)CC1 | 317 | 115 | 36.8 | 108 | – | – | – | – | – | – | – |
| CC(C)OC(=O)N1CCC(O[C@H]2CC[C@H](Oc3cnc(S(C)(=O)=O)cn3)CC2)CC1 | 119 | 120 | 13.7 | 110 | – | – | 92.7 | – | > 1 | > 1 | > 1 |
| CS(=O)(=O)c1cnc(O[C@H]2CC[C@H](OC3CCN(CC4(C(F)(F)F)CCC4)CC3)CC2)cn1 | 80 | 99 | 54.8 | 96 | – | – | – | – | – | – | – |
| CS(=O)(=O)c1cnc(O[C@H]2CC[C@H](OC3CCN(C(=O)Oc4ccccc4)CC3)CC2)cn1 | 71.8 | 104 | 9.6 | 116 | – | – | – | – | – | – | – |
